From ChEMBL document CHEMBL2163312, “Virtual screening identifies novel sulfonamide inhibitors of ecto-5'-nucleotidase” (J Med Chem, 2012)

target: T1, 5'-nucleotidase (Rattus norvegicus, UniProt P21588); experiment: Inhibition of rat recombinant ecto-5'-nucleotidase using [3H]AMP substrate
T1 sequence (P21588 whole entry): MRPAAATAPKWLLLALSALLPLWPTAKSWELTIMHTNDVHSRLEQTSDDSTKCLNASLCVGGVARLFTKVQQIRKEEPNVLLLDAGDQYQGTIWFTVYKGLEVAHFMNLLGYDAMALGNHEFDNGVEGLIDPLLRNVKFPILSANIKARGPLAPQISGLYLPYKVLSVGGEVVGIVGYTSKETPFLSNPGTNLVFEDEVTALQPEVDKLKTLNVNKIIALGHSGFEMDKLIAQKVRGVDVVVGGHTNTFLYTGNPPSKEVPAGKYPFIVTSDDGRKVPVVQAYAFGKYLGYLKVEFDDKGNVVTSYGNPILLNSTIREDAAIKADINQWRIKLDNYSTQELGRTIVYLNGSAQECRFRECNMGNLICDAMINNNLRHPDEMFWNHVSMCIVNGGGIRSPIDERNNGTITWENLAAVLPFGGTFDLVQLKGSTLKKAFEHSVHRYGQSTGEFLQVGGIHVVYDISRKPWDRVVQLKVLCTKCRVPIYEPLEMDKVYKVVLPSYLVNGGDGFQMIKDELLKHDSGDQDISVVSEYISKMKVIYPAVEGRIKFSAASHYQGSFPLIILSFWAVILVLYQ
Summary of the method: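 Purified recombinant rat enzyme in a radioactive assay with [3H]AMP as substrate at 5 μM (near Km). Compounds were screened first at 100 and 10 μM. Full concentration–response curves were run for potent compounds to obtain IC50. Inhibition mechanism: 10 substrate concentrations at three inhibitor concentrations, with velocity normalized to Vmax without inhibitor.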

Structure (SMILES)	IC50 [µM]
CCOc1ccc(C(=O)NC(=S)Nc2ccc(S(N)(=O)=O)cc2)cc1Cl	46.5
NS(=O)(=O)c1ccc(NC(=O)c2cc3cc(Cl)cc(Cl)c3oc2=O)cc1	74.8
COc1cccc2cc(C(=O)Nc3ccc(S(N)(=O)=O)cc3)c(=O)oc12	16.6
NS(=O)(=O)c1cc(Cl)c(NC(=O)c2c(O)[nH]c3ccccc3c2=O)c(Cl)c1	15.5
Cc1oc(-c2ccc(Cl)cc2)cc1C(=O)Nc1ccc(S(N)(=O)=O)cc1	45.1
NS(=O)(=O)c1ccc(N/N=C/c2cccc(Oc3ccccc3)c2)c([N+](=O)[O-])c1	3.99
NS(=O)(=O)c1ccc(N/N=C/c2c(O)ccc3ccccc23)c([N+](=O)[O-])c1	6.54
NS(=O)(=O)c1ccc(N/N=C/c2ccc(O)cc2)c([N+](=O)[O-])c1	8.03
NS(=O)(=O)c1ccc(N/N=C/c2ccccc2O)c([N+](=O)[O-])c1	9.46
Cc1c(NC(=O)c2ccc3c(c2)NC(=O)CO3)c(=O)n(-c2ccccc2)n1C	50.9
NS(=O)(=O)c1ccc(N/N=C/c2cccc(O)c2)c([N+](=O)[O-])c1	18.4
O=C(NC(=S)Nc1ccc(S(=O)(=O)c2ccc(NC(=S)NC(=O)c3ccccc3)cc2)cc1)c1ccccc1	7.1
